Measured values as given in ChEMBL document CHEMBL5058577, “EUbOPEN Chemogenomics Library 2 (Multiplex)” (2022).

System: U2OS
Assay: Multiplex assay against U2OS
Format: toxicity, cell-based
Conditions: human
Summary of the method: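 Cells were classed with CellPathfinder machine-learning gating, first as Hoechst high-intensity objects or normal cells, then (normal cells) as healthy, pyknosed or fragmented nuclei, and finally (pyknosed cells) as mitotic or apoptotic. Staining of live cells at seeding used Hoechst33342, BioTracker Green Microtubule Cytoskeleton Dye, MitoTracker Red and Annexin V Alexa Fluor 680, with imaging on a CQ1 microscope at 37°C and 5% CO2 after compound addition. Tubulin, mitochondrial-mass and membrane-permeability phenotypes are per cents of healthy-nucleus cells.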

[1] = 12 h, 1 µM, compound concentration 1 uM, replicate 1
[2] = 12 h, 1 µM, compound concentration 1 uM, replicate 2
[3] = 12 h, 10 µM, compound concentration 10 uM, replicate 1
[4] = 12 h, 10 µM, compound concentration 10 uM, replicate 2
[5] = 24 h, 1 µM, compound concentration 1 uM, replicate 1
[6] = 24 h, 1 µM, compound concentration 1 uM, replicate 2
[7] = 24 h, 10 µM, compound concentration 10 uM, replicate 1
[8] = 24 h, 10 µM, compound concentration 10 uM, replicate 2
[9] = 48 h, 1 µM, compound concentration 1 uM, replicate 1
[10] = 48 h, 1 µM, compound concentration 1 uM, replicate 2
[11] = 48 h, 10 µM, compound concentration 10 uM, replicate 1
[12] = 48 h, 10 µM, compound concentration 10 uM, replicate 2

O=C(NCC(=O)N1CC[C@H](N[C@H]2CC[C@@](O)(c3ccc(-c4ncccn4)cn3)CC2)C1)c1cccc(C(F)(F)F)c1 [PF-4136309]
Population Apoptotic (%) [1]: 79%
Population Fragmented Nuclei (%) [1]: 25%
Population Healthy Nuclei (%) [1]: 64%
Population Hoechst High Intensity Objects (%) [1]: 1%
Population Membrane Permeable-Phenotype (%) [1]: 6%
Population Mitochondria Different-Phenotype (%) [1]: 3%
Population Mitotic Cells (%) [1]: 20%
Population Normal (%) [1]: 98%
Population Pyknosed Nuclei (%) [1]: 9%
Population Tubulin-Different-Phenotype (%) [1]: 4%
Total Cell Count [1]: 249
Population Apoptotic (%) [2]: 93%
Population Fragmented Nuclei (%) [2]: 13%
Population Healthy Nuclei (%) [2]: 74%
Population Hoechst High Intensity Objects (%) [2]: 4%
Population Membrane Permeable-Phenotype (%) [2]: 11%
Population Mitochondria Different-Phenotype (%) [2]: 5%
Population Mitotic Cells (%) [2]: 6%
Population Normal (%) [2]: 95%
Population Pyknosed Nuclei (%) [2]: 12%
Population Tubulin-Different-Phenotype (%) [2]: 8%
Total Cell Count [2]: 138
Population Apoptotic (%) [3]: 68%
Population Fragmented Nuclei (%) [3]: 25%
Population Healthy Nuclei (%) [3]: 62%
Population Hoechst High Intensity Objects (%) [3]: 4%
Population Membrane Permeable-Phenotype (%) [3]: 15%
Population Mitochondria Different-Phenotype (%) [3]: 4%
Population Mitotic Cells (%) [3]: 31%
Population Normal (%) [3]: 95%
Population Pyknosed Nuclei (%) [3]: 12%
Population Tubulin-Different-Phenotype (%) [3]: 9%
Total Cell Count [3]: 242
Population Apoptotic (%) [4]: 60%
Population Fragmented Nuclei (%) [4]: 22%
Population Healthy Nuclei (%) [4]: 66%
Population Hoechst High Intensity Objects (%) [4]: 1%
Population Membrane Permeable-Phenotype (%) [4]: 25%
Population Mitochondria Different-Phenotype (%) [4]: 10%
Population Mitotic Cells (%) [4]: 40%
Population Normal (%) [4]: 98%
Population Pyknosed Nuclei (%) [4]: 11%
Population Tubulin-Different-Phenotype (%) [4]: 11%
Total Cell Count [4]: 90
Population Apoptotic (%) [5]: 80%
Population Fragmented Nuclei (%) [5]: 22%
Population Healthy Nuclei (%) [5]: 69%
Population Hoechst High Intensity Objects (%) [5]: 1%
Population Membrane Permeable-Phenotype (%) [5]: 4%
Population Mitochondria Different-Phenotype (%) [5]: 2%
Population Mitotic Cells (%) [5]: 20%
Population Normal (%) [5]: 98%
Population Pyknosed Nuclei (%) [5]: 8%
Population Tubulin-Different-Phenotype (%) [5]: 2%
Total Cell Count [5]: 304
Population Apoptotic (%) [6]: 91%
Population Fragmented Nuclei (%) [6]: 16%
Population Healthy Nuclei (%) [6]: 76%
Population Hoechst High Intensity Objects (%) [6]: 3%
Population Membrane Permeable-Phenotype (%) [6]: 5%
Population Mitochondria Different-Phenotype (%) [6]: 4%
Population Mitotic Cells (%) [6]: 8%
Population Normal (%) [6]: 96%
Population Pyknosed Nuclei (%) [6]: 7%
Total Cell Count [6]: 169
Population Apoptotic (%) [7]: 83%
Population Fragmented Nuclei (%) [7]: 23%
Population Healthy Nuclei (%) [7]: 62%
Population Hoechst High Intensity Objects (%) [7]: 3%
Population Membrane Permeable-Phenotype (%) [7]: 10%
Population Mitochondria Different-Phenotype (%) [7]: 3%
Population Mitotic Cells (%) [7]: 16%
Population Normal (%) [7]: 96%
Population Pyknosed Nuclei (%) [7]: 13%
Population Tubulin-Different-Phenotype (%) [7]: 3%
Total Cell Count [7]: 271
Population Apoptotic (%) [8]: 75%
Population Fragmented Nuclei (%) [8]: 21%
Population Healthy Nuclei (%) [8]: 70%
Population Hoechst High Intensity Objects (%) [8]: 0%
Population Membrane Permeable-Phenotype (%) [8]: 15%
Population Mitochondria Different-Phenotype (%) [8]: 11%
Population Mitotic Cells (%) [8]: 25%
Population Normal (%) [8]: 99%
Population Pyknosed Nuclei (%) [8]: 7%
Population Tubulin-Different-Phenotype (%) [8]: 7%
Total Cell Count [8]: 102
Population Apoptotic (%) [9]: 87%
Population Fragmented Nuclei (%) [9]: 14%
Population Healthy Nuclei (%) [9]: 74%
Population Hoechst High Intensity Objects (%) [9]: 2%
Population Membrane Permeable-Phenotype (%) [9]: 4%
Population Mitochondria Different-Phenotype (%) [9]: 3%
Population Mitotic Cells (%) [9]: 12%
Population Normal (%) [9]: 97%
Population Pyknosed Nuclei (%) [9]: 11%
Population Tubulin-Different-Phenotype (%) [9]: 3%
Total Cell Count [9]: 443
Population Apoptotic (%) [10]: 96%
Population Fragmented Nuclei (%) [10]: 12%
Population Healthy Nuclei (%) [10]: 75%
Population Hoechst High Intensity Objects (%) [10]: 3%
Population Membrane Permeable-Phenotype (%) [10]: 6%
Population Mitotic Cells (%) [10]: 4%
Population Normal (%) [10]: 96%
Population Tubulin-Different-Phenotype (%) [10]: 4%
Total Cell Count [10]: 224
Population Apoptotic (%) [11]: 69%
Population Fragmented Nuclei (%) [11]: 22%
Population Healthy Nuclei (%) [11]: 61%
Population Hoechst High Intensity Objects (%) [11]: 4%
Population Membrane Permeable-Phenotype (%) [11]: 9%
Population Mitochondria Different-Phenotype (%) [11]: 5%
Population Mitotic Cells (%) [11]: 30%
Population Normal (%) [11]: 95%
Population Pyknosed Nuclei (%) [11]: 15%
Population Tubulin-Different-Phenotype (%) [11]: 4%
Total Cell Count [11]: 360
Population Apoptotic (%) [12]: 92%
Population Fragmented Nuclei (%) [12]: 20%
Population Healthy Nuclei (%) [12]: 60%
Population Hoechst High Intensity Objects (%) [12]: 0%
Population Membrane Permeable-Phenotype (%) [12]: 15%
Population Mitochondria Different-Phenotype (%) [12]: 8%
Population Mitotic Cells (%) [12]: 7%
Population Normal (%) [12]: 100%
Population Pyknosed Nuclei (%) [12]: 18%
Total Cell Count [12]: 138

CCCN1CCC[C@@H]2Cc3n[nH]cc3C[C@H]21.Cl [QUINPIROLE HYDROCHLORIDE]
Population Apoptotic (%) [1]: 71%
Population Fragmented Nuclei (%) [1]: 31%
Population Healthy Nuclei (%) [1]: 60%
Population Hoechst High Intensity Objects (%) [1]: 2%
Population Membrane Permeable-Phenotype (%) [1]: 7%
Population Mitochondria Different-Phenotype (%) [1]: 1%
Population Mitotic Cells (%) [1]: 28%
Population Normal (%) [1]: 97%
Population Pyknosed Nuclei (%) [1]: 8%
Population Tubulin-Different-Phenotype (%) [1]: 3%
Total Cell Count [1]: 265
Population Apoptotic (%) [2]: 61%
Population Fragmented Nuclei (%) [2]: 21%
Population Healthy Nuclei (%) [2]: 67%
Population Hoechst High Intensity Objects (%) [2]: 0%
Population Membrane Permeable-Phenotype (%) [2]: 2%
Population Mitotic Cells (%) [2]: 38%
Population Normal (%) [2]: 100%
Population Pyknosed Nuclei (%) [2]: 11%
Population Tubulin-Different-Phenotype (%) [2]: 2%
Total Cell Count [2]: 118
Population Apoptotic (%) [3]: 58%
Population Fragmented Nuclei (%) [3]: 19%
Population Healthy Nuclei (%) [3]: 72%
Population Hoechst High Intensity Objects (%) [3]: 1%
Population Membrane Permeable-Phenotype (%) [3]: 2%
Population Mitochondria Different-Phenotype (%) [3]: 0%
Population Mitotic Cells (%) [3]: 41%
Population Normal (%) [3]: 98%
Population Pyknosed Nuclei (%) [3]: 7%
Population Tubulin-Different-Phenotype (%) [3]: 1%
Total Cell Count [3]: 228
Population Apoptotic (%) [4]: 100%
Population Fragmented Nuclei (%) [4]: 9%
Population Healthy Nuclei (%) [4]: 85%
Population Hoechst High Intensity Objects (%) [4]: 2%
Population Membrane Permeable-Phenotype (%) [4]: 6%
Population Mitochondria Different-Phenotype (%) [4]: 5%
Population Mitotic Cells (%) [4]: 0%
Population Normal (%) [4]: 97%
Population Pyknosed Nuclei (%) [4]: 4%
Population Tubulin-Different-Phenotype (%) [4]: 2%
Total Cell Count [4]: 126
Population Apoptotic (%) [5]: 68%
Population Fragmented Nuclei (%) [5]: 27%
Population Healthy Nuclei (%) [5]: 64%
Population Hoechst High Intensity Objects (%) [5]: 1%
Population Membrane Permeable-Phenotype (%) [5]: 4%
Population Mitochondria Different-Phenotype (%) [5]: 3%
Population Mitotic Cells (%) [5]: 31%
Population Normal (%) [5]: 98%
Population Pyknosed Nuclei (%) [5]: 7%
Population Tubulin-Different-Phenotype (%) [5]: 3%
Total Cell Count [5]: 299
Population Apoptotic (%) [6]: 77%
Population Fragmented Nuclei (%) [6]: 18%
Population Healthy Nuclei (%) [6]: 68%
Population Hoechst High Intensity Objects (%) [6]: 0%
Population Mitochondria Different-Phenotype (%) [6]: 4%
Population Mitotic Cells (%) [6]: 22%
Population Normal (%) [6]: 100%
Population Pyknosed Nuclei (%) [6]: 13%
Population Tubulin-Different-Phenotype (%) [6]: 4%
Total Cell Count [6]: 138
Population Apoptotic (%) [7]: 88%
Population Fragmented Nuclei (%) [7]: 13%
Population Healthy Nuclei (%) [7]: 80%
Population Hoechst High Intensity Objects (%) [7]: 2%
Population Membrane Permeable-Phenotype (%) [7]: 2%
Population Mitochondria Different-Phenotype (%) [7]: 0%
Population Mitotic Cells (%) [7]: 11%
Population Normal (%) [7]: 97%
Population Pyknosed Nuclei (%) [7]: 6%
Population Tubulin-Different-Phenotype (%) [7]: 1%
Total Cell Count [7]: 281
Population Apoptotic (%) [8]: 92%
Population Fragmented Nuclei (%) [8]: 9%
Population Healthy Nuclei (%) [8]: 82%
Population Hoechst High Intensity Objects (%) [8]: 0%
Population Membrane Permeable-Phenotype (%) [8]: 0%
Population Mitochondria Different-Phenotype (%) [8]: 1%
Population Mitotic Cells (%) [8]: 7%
Population Normal (%) [8]: 99%
Population Pyknosed Nuclei (%) [8]: 8%
Population Tubulin-Different-Phenotype (%) [8]: 0%
Total Cell Count [8]: 163
Population Apoptotic (%) [9]: 75%
Population Fragmented Nuclei (%) [9]: 19%
Population Healthy Nuclei (%) [9]: 74%
Population Hoechst High Intensity Objects (%) [9]: 1%
Population Membrane Permeable-Phenotype (%) [9]: 4%
Population Mitochondria Different-Phenotype (%) [9]: 1%
Population Mitotic Cells (%) [9]: 25%
Population Normal (%) [9]: 98%
Population Pyknosed Nuclei (%) [9]: 6%
Population Tubulin-Different-Phenotype (%) [9]: 2%
Total Cell Count [9]: 425
Population Apoptotic (%) [10]: 78%
Population Fragmented Nuclei (%) [10]: 17%
Population Healthy Nuclei (%) [10]: 69%
Population Hoechst High Intensity Objects (%) [10]: 3%
Population Mitochondria Different-Phenotype (%) [10]: 5%
Population Mitotic Cells (%) [10]: 21%
Population Normal (%) [10]: 96%
Population Pyknosed Nuclei (%) [10]: 13%
Total Cell Count [10]: 180
Population Apoptotic (%) [11]: 86%
Population Fragmented Nuclei (%) [11]: 11%
Population Healthy Nuclei (%) [11]: 78%
Population Hoechst High Intensity Objects (%) [11]: 3%
Population Membrane Permeable-Phenotype (%) [11]: 4%
Population Mitochondria Different-Phenotype (%) [11]: 1%
Population Mitotic Cells (%) [11]: 13%
Population Normal (%) [11]: 96%
Population Pyknosed Nuclei (%) [11]: 9%
Population Tubulin-Different-Phenotype (%) [11]: 3%
Total Cell Count [11]: 386
Population Apoptotic (%) [12]: 91%
Population Fragmented Nuclei (%) [12]: 12%
Population Hoechst High Intensity Objects (%) [12]: 1%
Population Membrane Permeable-Phenotype (%) [12]: 6%
Population Mitochondria Different-Phenotype (%) [12]: 4%
Population Mitotic Cells (%) [12]: 8%
Population Normal (%) [12]: 98%
Population Tubulin-Different-Phenotype (%) [12]: 2%
Total Cell Count [12]: 251
